The values that follow come from ChEMBL document CHEMBL4732088, “Identification and optimization of piperlongumine analogues as potential antioxidant and anti-inflammatory agents via activation of Nrf2” (Eur J Med Chem, 2021).

Assay [1] concerns PC-12. In words: Neuroprotective activity against 6-OHDA-induced cell damage in rat PC12 cells preincubated for 24 hrs followed by 6-OHDA treatment by MTT assay. The class given is functional, cell-based. The settings on record: dose 5-20 µM. In outline: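 PC12 cells pretreated 24 h with compound (5, 10, 20 μM), then H₂O₂ (200 μM) or 6-OHDA (150 μM); viability by MTT; mean ± SD, three independent experiments.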

Assay [2] deals with PC-12. In words: Protection against 6-OHDA-induced oxidative damage in rat PC12 cells assessed as intracellular ROS level by measuring mean fluorescence intensity at 10 uM pretreated with compound followed by 6-OHDA stimulation by DCFH-DA staining based flow cytometry (reference value: 26327.34). The class given is functional. Background: Flow cytometry measures light scatter and fluorescence of single cells or particles in a stream.

For assay [3], the system named is PC-12. In words: Protection against 6-OHDA-induced oxidative damage in rat PC12 cells assessed as intracellular ROS level by measuring mean fluorescence intensity at 20 uM pretreated with compound followed by 6-OHDA stimulation by DCFH-DA staining based flow cytometry (reference value: 26327.34). The class given is functional.
The subject of assay [4] is PC-12. In words: Protection against H2O2-induced mitochondrial dysfunction in rat PC12 cells assessed as change in mitochondrial membrane potential loss at 10 uM pretreated with compound followed by H2O2 addition by JC-1 staining based flow cytometry (reference value: 21.3 %). The class given is functional. In outline:
(§1)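 Mitochondrial membrane potential in PC12 cells pretreated with compound (5, 10, 20 μM), then exposed to H₂O₂ (200 μM) or 6-OHDA (150 μM). JC-1 staining, red-to-green fluorescence shift read by flow cytometry. Mean ± SD, n = 3.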

The test system of assay [5] is PC-12. In words: Protection against 6-OHDA-induced mitochondrial dysfunction in rat PC12 cells assessed as change in mitochondrial membrane potential at 5 uM pretreated with compound followed by 6-OHDA addition by JC-1 staining based flow cytometry (reference value: 73.2 %). The class given is functional. In outline: as §1
Assay [6] concerns PC-12. In words: Protection against H2O2-induced apoptosis in rat PC12 cells assessed as viable cells at 5 uM incubated for 24 hrs by annexin V FITC/propidium iodide staining based flow cytometry (reference value: 79.3 %). The class given is functional. The settings on record: read-out: Activity.
Assay [7] has as its system PC-12. In words: Protection against H2O2-induced apoptosis in rat PC12 cells assessed as early apoptotic cells at 10 uM incubated for 24 hrs by annexin V FITC/propidium iodide staining based flow cytometry (reference value: 3.9 %). The class given is functional.
Assay [8] has as its system PC-12. In words: Protection against H2O2-induced apoptosis in rat PC12 cells assessed as viable cells at 20 uM incubated for 24 hrs by annexin V FITC/propidium iodide staining based flow cytometry (reference value: 79.3 %). The note with it: read-out: Activity. The class given is functional.
Assay [9] concerns PC-12. In words: Protection against 6-OHDA-induced apoptosis in rat PC12 cells assessed as late apoptotic cells at 10 uM incubated for 24 hrs by annexin V FITC/propidium iodide staining based flow cytometry (reference value: 7.6 %). In kind it is functional.
Assay [10] relates to PC-12. In words: Protection against 6-OHDA-induced apoptosis in rat PC12 cells assessed as late apoptotic cells at 20 uM incubated for 24 hrs by annexin V FITC/propidium iodide staining based flow cytometry (reference value: 7.6 %). The class given is functional.
In assay [11] the test system is PC-12. In words: Prevention of H2O2-induced calcium overload in rat PC12 cells assessed as reduction in intracellular free calcium by measuring mean fluorescence intensity at 5 uM pretreated with compound followed by H2O2 addition measured after 24 hrs by Fluo-3AM based fluorescence assay (reference value: 17791.36%). The class given is functional.
In assay [12] the test system is PC-12. In words: Prevention of 6-OHDA-induced calcium overload in rat PC12 cells assessed as reduction in intracellular free calcium by measuring mean fluorescence intensity at 5 uM pretreated with compound followed by 6-OHDA addition measured after 24 hrs by Fluo-3AM based fluorescence assay (reference value: 6708.18%). In kind it is functional.
In assay [13] the test system is PC-12. In words: Prevention of 6-OHDA-induced calcium overload in rat PC12 cells assessed as reduction in intracellular free calcium by measuring mean fluorescence intensity at 10 uM pretreated with compound followed by 6-OHDA addition measured after 24 hrs by Fluo-3AM based fluorescence assay (reference value: 6708.18%). The class given is functional.
Assay [14] deals with T1, Nuclear factor erythroid 2-related factor 2 (Rattus norvegicus) (UniProt O54968).
T1 sequence (whole entry): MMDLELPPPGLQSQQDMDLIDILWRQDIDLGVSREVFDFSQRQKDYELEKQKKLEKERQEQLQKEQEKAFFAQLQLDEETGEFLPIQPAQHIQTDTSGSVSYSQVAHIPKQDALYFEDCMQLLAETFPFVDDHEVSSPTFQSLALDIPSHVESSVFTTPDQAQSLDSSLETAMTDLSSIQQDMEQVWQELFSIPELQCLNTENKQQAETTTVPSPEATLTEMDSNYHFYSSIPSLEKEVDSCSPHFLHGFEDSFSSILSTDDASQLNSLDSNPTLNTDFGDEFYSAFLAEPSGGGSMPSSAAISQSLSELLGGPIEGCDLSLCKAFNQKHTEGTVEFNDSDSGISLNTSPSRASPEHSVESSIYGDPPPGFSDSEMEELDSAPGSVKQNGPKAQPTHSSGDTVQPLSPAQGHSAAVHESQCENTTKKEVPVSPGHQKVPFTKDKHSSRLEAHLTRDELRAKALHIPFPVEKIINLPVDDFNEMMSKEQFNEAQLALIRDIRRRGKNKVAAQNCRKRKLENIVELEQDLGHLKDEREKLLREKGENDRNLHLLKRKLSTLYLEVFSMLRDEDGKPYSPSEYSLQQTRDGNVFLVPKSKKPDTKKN
In words: Activation of Nrf2 in rat PC12 cells assessed as increase in NQO1 protein level at 20 uM after 24 hrs by Western blot analysis. The class given is cell-based. The settings on record: PC-12, filed as activator. For orientation: In western blotting, separated proteins are transferred to a membrane and probed.

For assay [15], the target named is T1, Nuclear factor erythroid 2-related factor 2 (Rattus norvegicus). In words: Activation of Nrf2 in rat PC12 cells assessed as increase in GCLC protein level at 20 uM after 24 hrs by Western blot analysis. In kind it is cell-based. The settings on record: PC-12, filed as activator.
For assay [16] the target is unchanged. In words: Activation of Nrf2 in rat PC12 cells assessed as increase in HO-1 protein level after 24 hrs by Western blot analysis. The class given is cell-based. The settings on record: PC-12, filed as activator, dose 5-20 µM. In outline:
(§2)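 PC12 cells treated with compound for 24 h at rising concentrations; NQO1, HO-1, TrxR1, GCLM, GCLC protein detected by Western blot.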

For assay [17] the target is unchanged. In words: Activation of Nrf2 in rat PC12 cells assessed as increase in TrxR1 protein level after 24 hrs by Western blot analysis. The class given is cell-based. The settings on record: PC-12, filed as activator, dose 5-20 µM. An outline of the steps:
as §2

Active and inactive are the calls of the source. The rule behind the calls is not given here.

`CCN(C)C(=O)N1CCN(C(=O)/C=C/c2ccc(F)cc2)C1=O`: the Activity entry in the assay with PC-12 [1] was “Dose-dependent effect”; in the assay on PC-12 [4], 9.7%; with PC-12 [5], 79.4%; in the assay on PC-12 [7] it was 2.1%; with PC-12 [9] it was 6.3%; in the assay with PC-12 [10], 5%. For the same compound, the Activity entry in assay [16] and in assay [17] was “Dose-dependent effect” throughout. The Flu intensity is 12110.88 in the assay on PC-12 [2]; 9730 in the assay with PC-12 [3]; 8721.73 in the assay with PC-12 [11]; 4910.91 in the assay with PC-12 [12]; 4204.33 in the assay with PC-12 [13]. Further, the viability at 5 µM in the assay with PC-12 [6] worked out at 84.1%. The viability at 20 µM with PC-12 [8] is 93.7%. Besides, the result in assay [14] and in [15] was Active.
